Source: PubChem BioAssay (The Scripps Research Institute Molecular Screening Center)
DNA FID counter-1 – counter-screen for HCV NS3 helicase inhibitors: DNA intercalator displacement | AID 1845 | DNA fluorescent intercalator displacement, fluorescence | 0.17% of 290,000 active | inhibition, % at 7.9 µM;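 note: 0% = vehicle and 100% = reference compound; higher means more ethidium bromide displaced from hairpin DNA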
IMP-1 inh – blocks Pseudomonas aeruginosa IMP-1 metallo-beta-lactamase | 0.45% of 290,000 active | inhibition, % at 5.6 µM | purified IMP-1, nitrocefin hydrolysis, epi-absorbance fluorescence;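 active = inhibition above the mean plus 3 SD of all compounds in the same screening run, cut at about 4.5% in these data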;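 note: 0% = IMP-1 with DMSO and 100% = DMSO wells lacking enzyme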
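Test system: recombinant IMP-1 enzyme, purified / Medium: HEPES buffer pH 7.1 with ZnSO4 and Brij 35 / Doses: single dose, 5.6 µM / Times: 25 °C, 15 min preincubation, 25 min reaction / Detection: Epi-absorbance via hydrolysed-nitrocefin quenching of white-plate fluorescence, 480/530 nm, EDTA stop / Evaluation: percent inhibition from optical density relative to buffer-blank wells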
VIM-2 inh – blocks Pseudomonas aeruginosa VIM-2 metallo-beta-lactamase. 0.89% of 290,000 active. AID 1527. inhibition, % at 5.6 µM. purified VIM-2, nitrocefin hydrolysis, epi-absorbance fluorescence;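 active = inhibition above the mean of all tested compounds plus 3 SD, cutoff set per screening run, cut at about 7.5% in these data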;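 note: red hydrolysis product quenches plate fluorescence so inhibitors raise well fluorescence; 0% = enzyme with DMSO and 100% = DMSO without enzyme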
HCV NS3 hel inh – blocks Hepatitis C virus NS3 helicase unwinding; NS3 helicase DNA unwinding, Cy5 molecular beacon fluorescence; inhibition, % at 10.9 µM; 0.56% of 290,000 active;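 active = inhibition above the mean of all tested compounds plus 3 SD, set per campaign, cut at about 35% in these data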;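 note: 0% = DMSO wells and 100% = thioflavine S control wells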
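Test system: hepatitis C virus NS3 helicase domain fragment enzyme. Also added: annealed dual-labelled DNA beacon duplex, ATP-started. Timing: 60 min unwinding reaction at 25 °C after ATP addition. Technique: Cy5 fluorescence. Measure: % inhibition of unwinding.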
NS3 helicase cf – confirmation of Hepatitis C virus NS3 helicase inhibitors; shares compounds with HCV NS3 hel inh; 31% of 1,600 active; inhibition, % at 10.9 µM; AID 1943; NS3 helicase DNA unwinding, Cy5 molecular beacon fluorescence;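 active = inhibition above the mean of all tested compounds plus 3 SD, cutoff set per campaign, cut at about 36% in these data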
DNA FID counter-2 – counter-screen for HCV NS3 helicase inhibitors: DNA intercalator displacement; shares compounds with HCV NS3 hel inh; DNA fluorescent intercalator displacement, fluorescence; inhibition, % at 7.9 µM; 4% of 1,600 active; AID 1945;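 note: 0% = vehicle and 100% = reference compound; higher means more displacement of ethidium bromide from the DNA hairpin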
DNA FID DR – counter-screen for HCV NS3 helicase inhibitors: DNA intercalator displacement dose response; shares compounds with HCV NS3 hel inh; fluorescent intercalator displacement from DNA, fluorescence; IC50, µM; 120 tested, under 10 active; call rule not given here
* hit, by the source's call; nt = no result given. A selection: hits, their analogues and other compounds. The true share with any hit is near 1.9%. Cut-off read from the data, not from the text of the source, unless noted: active = inhibition above about 37%; inactive = the rest.

SMILES	DNA FID counter-1	IMP-1 inh	VIM-2 inh	HCV NS3 hel inh	NS3 helicase cf	DNA FID counter-2	others
COc1ccc(N(CC(=O)Nc2cccc(C)c2)S(=O)(=O)c2ccc(C)cc2)cc1OC	-19.3	-2.2	-0.7	92.4*	-6.2	-3.0
Cc1cccc(OCC(=O)N(Cc2ccc(F)cc2)C2CCS(=O)(=O)C2)c1C (configuration not stated)	-30.4	2.6	0.5	5.1	nt	nt
COc1ccc(N=C2SC(CC(=O)Nc3ccccc3OC)C(=O)N2Cc2ccco2)cc1 (configuration not stated)	-27.9	-1.4	-0.1	40.9*	-13.8	-26.1
CCN(CC(=O)NCc1ccc(Cl)cc1)C(=O)CSc1ccc(Br)cc1	-26.1	-2.1	-2.9	-7.5	nt	nt
COCCN1C(=O)/C(=C2/C(=O)N(CC(=O)Nc3ccccc3Cl)c3ccccc32)SC1=S	1.4	-0.3	-1.2	-3.2	nt	nt
COc1cccc(CNC(=O)CCCn2nc(C)c3c(C)n(-c4ccc(C)cc4)nc3c2=O)c1OC	-52.4	-5.4	-1.6	-0.9	nt	nt
O=C(Nc1cccc(C(F)(F)F)c1)c1ccc2nc(-c3ccco3)c(-c3ccco3)nc2c1	-11.3	-4.3	-2.9	22.8	nt	nt
COc1ccc(CCn2c(=N)c(C(=O)NC3CCCC3)cc3c(=O)n4ccccc4nc32)cc1	15.4	-2.0	3.4	-12.1	nt	nt
CCOC(=O)c1ccc2c(c1)C1C=CCC1C(C(=O)OCC)N2 (configuration not stated)	-11.6	-2.2	-2.5	50.7*	14.2	7.2
C=CCNC(=O)CSc1nnc(-c2ccc(S(=O)(=O)N3CCCC3)cc2)n1C	-23.0	1.1	1.0	47.4*	-13.9	4.7
CCCCn1c(=N)n(CC(=O)c2ccco2)c2ccccc21	2.4	-1.0	-2.5	-6.3	nt	nt
NS(=O)(=O)c1ccc(-c2ccc(C=C3C(=O)c4ccccc4C3=O)o2)cc1	3.6	-0.8	1.1	28.6	nt	nt
Cc1ccc(NCC(=O)N/N=C\c2ccc([N+](=O)[O-])o2)cc1	-1.3	-2.5	-0.2	15.2	nt	nt
COc1cc(C2NC(=O)C(C#N)=C(Nc3cccc(C)c3)S2)ccc1O (configuration not stated)	1.4	-2.4	-2.9	5.1	nt	nt
C=C1N(C)c2cc([N+](=O)[O-])c(N)cc2C1(C)C	10.2	-4.2	-3.7	-7.1	nt	nt
CNc1ccc(Br)cc(C(=O)/C=C/c2cccc(OC)c2)c1=O	-18.5	10.2*	0.8	43.5*	53.5*	14.7	DNA FID DR=>79.4
CCNc1ccc(Br)cc(C(=O)/C=C/c2ccc3c(c2)OCO3)c1=O	-22.0	3.3	-0.5	46.7*	40.7*	-4.6
Cc1nc2ccc(NC(=O)N3CCSCC3)cc2s1	-10.4	-2.6	-0.4	1.2	nt	nt
Cc1nn(Cc2ccccc2)c(C)c1NC(=O)CCCn1nc([N+](=O)[O-])cc1C	-5.8	-3.0	-0.6	-2.6	nt	nt
COc1ccc(NS(=O)(=O)c2cccc(C(=O)NNC(=O)NCCCl)c2)cc1	4.2	-4.5	-1.1	68.6*	-13.8	-5.5
Cc1cc(C)cc(N2CC(O)=C(c3nc4ccccc4c(=O)[nH]3)C2=N)c1	-3.2	-1.4	1.3	6.2	nt	nt
O=C1c2oc3ccc(F)cc3c(=O)c2C(c2cccc(O)c2)N1CCCN1CCOCC1 (configuration not stated)	-3.1	1.1	-0.1	9.1	nt	nt
COc1ccccc1CNC(=O)C(=O)NCC1OCCCN1S(=O)(=O)c1cccs1 (configuration not stated)	-28.0	-0.7	-0.4	-4.9	nt	nt
CNc1ccc(Br)cc(C(=O)/C=C/c2ccc(Cl)cc2Cl)c1=O	-10.6	-0.5	-1.4	38.5*	74.3*	13.8	DNA FID DR=>79.4
COc1ccc(Cc2nnc(Nc3ccc4c(c3)OCCO4)[nH]c2=O)cc1	-2.1	-1.8	-4.3	0.8	nt	nt
SMILES	DNA FID counter-1	IMP-1 inh	VIM-2 inh	HCV NS3 hel inh	NS3 helicase cf	DNA FID counter-2	others
O=C(O)c1cccc(NC(=S)NC(=O)c2ccc3ccccc3c2)c1	-27.1	-2.0	-3.1	40.7*	58.3*	-7.1
CC1CCC2C(C1)OS(=O)(=O)NC2(C)C (configuration not stated)	-19.2	-1.4	-0.2	41.0*	0.7	-1.6
Cc1cc(=O)oc2c(CN(C)Cc3ccccc3)c(O)ccc12	0.9	-6.0	-0.1	-10.3	nt	nt
COc1ccccc1N1CCN(C(=O)c2cc3sccc3n2C)CC1	-37.5	-0.9	-1.2	-5.3	nt	nt
O=C(N/N=C/c1cc(Cl)c(O)c(Cl)c1)c1cc2c(ccc3ccccc32)o1	-35.8	-6.2	-4.1	44.9*	52.6*	-6.0	DNA FID DR=>79.4
CCOC(=O)CNC(=O)c1cc2c(=O)[nH]c3ccc(C)cc3c2s1	-8.0	-1.1	0.8	-14.5	nt	nt
CC(C)C1N(C(N)=S)N=CC1(C)C (configuration not stated)	-3.7	-2.5	0.1	-5.5	nt	nt
CCc1cc2c(=O)n(Cc3ccco3)c(SCC(=O)N3CCCc4ccccc43)nc2s1	-32.1	6.0*	3.0	43.1*	24.6	-16.0
NC(=O)c1ccc2c(=O)c(O)c(-c3cc(Cl)c(N)c(Cl)c3)[nH]c2c1	-4.5	-2.4	1.7	38.5*	5.9	11.9
Cc1cc(C)nc(SCc2cnc(C)nc2N)n1	-0.7	-3.0	-0.5	-1.2	nt	nt
COc1ccc(NC(=O)c2c(NC(=O)CCC(=O)O)sc(-c3ccccc3)c2C)cc1	-33.3	-1.5	0.5	37.3*	52.6*	-9.4
CN1CCN(C(c2ccc(Cl)cc2)c2cc(Cl)c3cccnc3c2O)CC1 (configuration not stated)	-10.6	-2.6	-7.0	46.2*	17.1	57.9*
Cc1ccc2c(c1)NC(C(C)(C)C)CO2 (configuration not stated)	6.5	-1.7	-2.0	85.1*	-2.5	15.4
Cc1cccc(C(=O)N2CCN(Cc3nc4sc5c(c4c(=O)[nH]3)CCCC5)CC2)c1	-48.9	-2.6	-4.2	-10.1	nt	nt
CC1(C)C2CC=C(/C=N/NC(=O)c3ccccc3Br)C1C2 (configuration not stated)	-1.5	-4.3	-3.5	4.1	nt	nt
CCOC(=O)C1(Cc2cccc(Cl)c2)CCCN(C(=O)c2ccoc2C)C1 (configuration not stated)	-45.2	1.3	1.3	44.0*	-6.6	-52.8
Cc1cccc(Nc2ccc([N+](=O)[O-])cc2C(=O)O)c1	-23.7	-1.8	2.3	37.2*	65.5*	-9.3
COC(=O)CCCCCCCC(=O)Nc1nnc(C(F)(F)F)s1	-18.7	-0.5	-1.6	5.6	nt	nt
Cc1scc(C(=O)N/N=C/c2ccc([N+](=O)[O-])o2)c1C	-26.0	-4.4	-2.8	43.4*	-12.5	9.1
Cc1ccc(/C=C/C(=O)c2ccccc(=O)c2O)cc1C	-16.0	1.9	1.1	39.6*	84.6*	17.3	DNA FID DR=>79.4
CCOC(=O)c1cc2sccc2n1CC(=O)C(C)(C)C	0.7	-2.1	-7.3	7.8	nt	nt
O=C(Nc1ccccc1)C1=C(O)CC(c2ccoc2)CC1=Nc1ccccc1 (configuration not stated)	-13.3	-1.9	-3.9	41.2*	-6.7	9.7
